Assay [1] can be described thus: Binding of fluorescence moiety to hypoxic cells measured in flow cytometry assay at conc of 10e-4 M. It counts as functional, Cricetulus griseus. The essentials: (§1)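 V79 379A Chinese hamster cells (suspension culture, MEM with 7.5% fetal calf serum) incubated at 37 °C with 10^-4 M drug under aerobic or hypoxic gassing (air or N2, each + 5% CO2); DMSO final ≤1%. Flow cytometry after 6 h: excitation 365 nm, emission >390 or 410 nm; naphthalimides excited 458 nm, emission 510–560 nm. Mean fluorescence, arbitrary units, normalized for PMT gain and laser power.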
(A flow cytometer gives signals particle by particle.)

The nature of assay [2]: Binding of fluorescence moiety to oxic cells measured in flow cytometry assay at conc of 10e-4 M. It counts as functional, Cricetulus griseus. In a few lines: as §1
The nature of assay [3]: Cellular content after 4 hr incubation with compound under aerobic condition at 37 C. It is filed as functional. Particulars: Cricetulus griseus. In a few lines:
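Aerobic V79 Chinese hamster cells exposed to 10^-4 M extracellular drug for 4 h at 37 °C, then washed with PBS. Cell content measured by HPLC with an acetonitrile gradient, 50–75% over 10 min with 390 nm detection or 30–50% with 340 nm detection depending on compound. Reported as fmol per cell; about 0.1 fmol/cell corresponds to equilibration with the extracellular space.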

Turning to `CC(=O)Nc1ccc2c3c(cccc13)C(=O)N(CCCn1ccnc1[N+](=O)[O-])C2=O`, the “Fluorescence Intensity” value stood at 37 in assay [1] and 12 in assay [2]. In addition, the Uptake in assay [3] worked out at 0.04 fmol/cell.
Consider `COc1cc2cc(Cn3ccnc3[N+](=O)[O-])c(=O)oc2cc1OC`, for which the “Fluorescence Intensity” value in assay [1] came to 1149; in assay [2], 238.
The like results for `COc1cc2nc(N3CCN(CC(O)Cn4ccnc4[N+](=O)[O-])CC3)nc(N)c2cc1OC` (centres undefined) were, in that order, 85 and 39.
For `COc1ccc2c(Cn3ccnc3[N+](=O)[O-])cc(=O)oc2c1`, in that order: 361 and 24.
For the compound `Nc1ccc2c3c(cccc13)C(=O)N(CCCn1ccnc1[N+](=O)[O-])C2=O`, the “Fluorescence Intensity” value worked out at 335 in assay [1] and 17 in assay [2]. Moreover, the Uptake in assay [3] turned out to be 98 fmol/cell.
For `Nc1ccc2c3c(cccc13)C(=O)N(CCCCCn1ccnc1[N+](=O)[O-])C2=O`, in that order: 235, 42 and 93 fmol/cell.
For `Nc1ccc2c3c(cccc13)C(=O)N(CCCCCCCCCn1ccnc1[N+](=O)[O-])C2=O`, in that order: 263, 78 and 105 fmol/cell.
For the compound `Br.COc1ccc2c(CSCCN)cc(=O)oc2c1`, the “Fluorescence Intensity” value is on record as 77 in assay [1] and 19 in assay [2].
The like results for `COc1ccc2cc(Cn3ccnc3[N+](=O)[O-])c(=O)oc2c1` were, in that order, 203 and 85.
For `COc1cc2oc(=O)cc(Cn3ccnc3[N+](=O)[O-])c2cc1OC`, in that order: 1461 and 64.
As for `O=C(CNCCCN(CCO)CCO)Nc1ccc2c3c(cccc13)C(=O)N(CCCn1ccnc1[N+](=O)[O-])C2=O`, the figures for the “Fluorescence Intensity” value in assay [1] and in assay [2] were 24 and 13, respectively. Also, the Uptake in assay [3] is < 0.005 fmol/cell.
For `COc1ccc2cc(C(=O)NCCN(CCO)CC(O)Cn3ccnc3[N+](=O)[O-])c(=O)oc2c1` (centres undefined), the “Fluorescence Intensity” value in assay [1] is reported as 412; in assay [2], 24.

Values taken from ChEMBL document CHEMBL1125931, “Fluorescent markers for hypoxic cells: a study of nitroaromatic compounds, with fluorescent heterocyclic side chains, that undergo bioreductive binding” (J Med Chem, 1991).
